Assay results gathered from unrelated publications.
Lines come from different studies, so protocols differ.
Target: Bone morphogenetic protein receptor type-2 (BMPR2, Homo sapiens, UniProt Q13873)
One construct used (Q13873 27-1038): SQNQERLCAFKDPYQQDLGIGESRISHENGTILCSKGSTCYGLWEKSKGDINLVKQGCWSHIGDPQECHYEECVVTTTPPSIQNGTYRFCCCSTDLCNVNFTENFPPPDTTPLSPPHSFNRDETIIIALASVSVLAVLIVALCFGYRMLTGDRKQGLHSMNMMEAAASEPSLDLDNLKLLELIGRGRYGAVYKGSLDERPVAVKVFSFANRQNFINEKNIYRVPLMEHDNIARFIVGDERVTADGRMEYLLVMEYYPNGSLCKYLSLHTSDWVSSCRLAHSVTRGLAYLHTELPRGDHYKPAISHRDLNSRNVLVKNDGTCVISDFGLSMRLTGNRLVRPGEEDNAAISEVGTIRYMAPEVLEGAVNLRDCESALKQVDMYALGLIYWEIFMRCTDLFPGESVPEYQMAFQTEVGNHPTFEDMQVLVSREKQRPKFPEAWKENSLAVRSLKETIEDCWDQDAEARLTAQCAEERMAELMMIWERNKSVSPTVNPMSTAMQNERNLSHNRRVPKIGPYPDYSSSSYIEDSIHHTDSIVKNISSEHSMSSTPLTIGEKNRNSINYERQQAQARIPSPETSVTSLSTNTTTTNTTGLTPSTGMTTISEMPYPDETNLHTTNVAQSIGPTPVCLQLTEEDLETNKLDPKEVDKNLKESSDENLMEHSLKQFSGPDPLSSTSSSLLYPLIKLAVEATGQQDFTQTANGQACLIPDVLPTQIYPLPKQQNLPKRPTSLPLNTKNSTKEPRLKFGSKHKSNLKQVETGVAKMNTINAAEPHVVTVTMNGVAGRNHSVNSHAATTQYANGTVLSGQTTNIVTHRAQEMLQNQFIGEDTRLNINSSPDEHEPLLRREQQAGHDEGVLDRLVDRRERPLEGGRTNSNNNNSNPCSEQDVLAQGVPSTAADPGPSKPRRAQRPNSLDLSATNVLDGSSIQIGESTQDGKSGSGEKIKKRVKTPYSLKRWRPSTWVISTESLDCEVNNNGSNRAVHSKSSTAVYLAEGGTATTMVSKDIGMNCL

SMILES | effect on | action | method | tested at | endpoint | result
C[C@H]1CC[C@H](n2c3cnccc3c3cnc(Nc4ccc5c(n4)CCN(C(=O)CO)C5)nc32)CC1 | binding | – | – | 1 µM | remaining binding | 100%
COc1ccc2oc(-c3ccc4nc(N)oc4c3)c/c(=N\c3ccccc3NC(=O)CCN)c2c1 | binding | – | – | 1 µM | remaining binding | 104%
C=CC(=O)N1CCC[C@@H](n2nc(-c3ccc(Oc4ccccc4)cc3)c3c(N)ncnc32)C1 | enzyme activity | inhibitor | – | 1 µM | inhibition | 19%
Cc1ccc(NC(=O)c2ccnc(C(F)(F)F)c2)cc1-c1cc(OCCO)nc(N2CCOCC2)c1 | binding | – | – | 1 µM | remaining binding | 100%
N#Cc1ccc(NC(=O)Nc2ccccc2)cc1 | cell-free assay | – | competition with immobilised ligand | 25 µM | remaining binding | 95%
C1=C/COCc2cc(ccc2OCCN2CCCC2)Nc2nccc(n2)-c2cccc(c2)COC/1 | binding | – | – | 0.1 µM | remaining binding | 80%
CCCCC(=O)Nc1ccc(-c2ccc3ncn(CCC)c(=O)c3c2)cn1 | binding | – | competition with immobilised ligand | 0.5 µM | remaining binding | 100%
CC#CC(=O)N1CCC[C@H]1c1nc(-c2ccc(C(=O)Nc3ccccn3)cc2)c2c(N)nccn12 | enzyme activity | inhibitor | – | 1 µM | inhibition | 0%
